Active and inactive are the calls of the source. No cut-off for these calls is given here.
Legend:
[1] = molecular target: T1, Acetylcholinesterase (Homo sapiens, UniProt P22303); assay: Inhibition of human erythrocyte AChE using acetylthiocholine iodide as substrate incubated for 25 mins by DTNB reagent based Ellman's method; type: tissue-based
[2] = molecular target: T2, Cholinesterase (Homo sapiens, UniProt P06276); assay: Inhibition of human serum BuChe using butyrylthiocholine iodide as substrate incubated for 25 mins by DTNB reagent based Ellman's method; type: cell-free
T2 sequence (P06276 whole entry): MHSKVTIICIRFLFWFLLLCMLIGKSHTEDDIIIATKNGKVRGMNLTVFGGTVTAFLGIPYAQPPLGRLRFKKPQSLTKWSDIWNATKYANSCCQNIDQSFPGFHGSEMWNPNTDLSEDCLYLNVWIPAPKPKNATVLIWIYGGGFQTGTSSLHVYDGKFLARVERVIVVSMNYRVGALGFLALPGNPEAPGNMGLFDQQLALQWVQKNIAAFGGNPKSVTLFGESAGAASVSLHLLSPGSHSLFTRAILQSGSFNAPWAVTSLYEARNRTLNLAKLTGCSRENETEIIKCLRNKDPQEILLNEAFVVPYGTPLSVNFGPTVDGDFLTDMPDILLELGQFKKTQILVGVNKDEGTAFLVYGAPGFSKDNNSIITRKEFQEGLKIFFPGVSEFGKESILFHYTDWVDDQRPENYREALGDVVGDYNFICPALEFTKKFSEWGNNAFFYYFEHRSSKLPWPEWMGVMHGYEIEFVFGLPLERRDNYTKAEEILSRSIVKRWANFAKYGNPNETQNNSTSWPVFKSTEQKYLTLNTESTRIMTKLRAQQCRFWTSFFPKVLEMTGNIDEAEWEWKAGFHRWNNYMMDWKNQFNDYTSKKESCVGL
Method in brief: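 Compound (Tween 80/EtOH stock, final dilutions in pH 8.0 phosphate buffer) preincubated with enzyme 30 min at room temperature, then substrate 0.5 mM plus DTNB, 25 min, 37 °C; yellow anion read spectrophotometrically. Triplicate, three occasions; IC50 from % activity vs log concentration.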

[3] = molecular target: T1, Acetylcholinesterase; assay: Mixed type inhibition of human erythrocyte AChE assessed as decrease in Vmax at 3.3 to 9.9 nM using varying level of acetylthiocholine iodide as substrate by Lineweaver-Burk plot analysis; type: tissue-based; conditions: dose 3.3-9.9 nM
Method in brief: (§1)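 hAChE from human erythrocytes, washed in saline and lysed in 0.1 M Na₃PO₄ pH 7.4 with 0.5% Triton-X, then diluted. Ellman set-up (30 min room-temperature preincubation, then 37 °C with DTNB 1.2 mM) using substrate 0.25, 0.5, 1 and 2 mM and inhibitor 3.3 and 9.9 nM. Vmax and Km by nonlinear regression of substrate–velocity curves; Lineweaver–Burk by linear regression.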

[4] = molecular target: T1, Acetylcholinesterase; assay: Mixed type inhibition of human erythrocyte AChE assessed as increase in Km at 3.3 to 9.9 nM using varying level of acetylthiocholine iodide as substrate by Lineweaver-Burk plot analysis; type: tissue-based; conditions: dose 3.3-9.9 nM; method in brief: as §1
[5] = molecular target: T2, Cholinesterase; assay: Mixed type inhibition of human serum BuChe assessed as decrease in Vmax at 89 to 267 nM using varying level of butyrylthiocholine iodide as substrate by Lineweaver-Burk plot analysis; type: cell-free; conditions: dose 89-267 nM
Method in brief: (§2)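 hBChE from human plasma diluted 1:125 in 0.1 M Na₃PO₄ pH 7.4. Ellman set-up (30 min room-temperature preincubation, then 37 °C with DTNB 1.2 mM) with substrate 0.25, 0.5, 1 and 2 mM and inhibitor 89 and 267 nM. Vmax and Km from nonlinear regression of substrate–velocity curves; Lineweaver–Burk plots by linear regression.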

[6] = molecular target: T2, Cholinesterase; assay: Mixed type inhibition of human serum BuChe assessed as increase in Km at 89 to 267 nM using varying level of butyrylthiocholine iodide as substrate by Lineweaver-Burk plot analysis; type: cell-free; conditions: dose 89-267 nM; method in brief: as §2

T1 sequence (P22303 whole entry): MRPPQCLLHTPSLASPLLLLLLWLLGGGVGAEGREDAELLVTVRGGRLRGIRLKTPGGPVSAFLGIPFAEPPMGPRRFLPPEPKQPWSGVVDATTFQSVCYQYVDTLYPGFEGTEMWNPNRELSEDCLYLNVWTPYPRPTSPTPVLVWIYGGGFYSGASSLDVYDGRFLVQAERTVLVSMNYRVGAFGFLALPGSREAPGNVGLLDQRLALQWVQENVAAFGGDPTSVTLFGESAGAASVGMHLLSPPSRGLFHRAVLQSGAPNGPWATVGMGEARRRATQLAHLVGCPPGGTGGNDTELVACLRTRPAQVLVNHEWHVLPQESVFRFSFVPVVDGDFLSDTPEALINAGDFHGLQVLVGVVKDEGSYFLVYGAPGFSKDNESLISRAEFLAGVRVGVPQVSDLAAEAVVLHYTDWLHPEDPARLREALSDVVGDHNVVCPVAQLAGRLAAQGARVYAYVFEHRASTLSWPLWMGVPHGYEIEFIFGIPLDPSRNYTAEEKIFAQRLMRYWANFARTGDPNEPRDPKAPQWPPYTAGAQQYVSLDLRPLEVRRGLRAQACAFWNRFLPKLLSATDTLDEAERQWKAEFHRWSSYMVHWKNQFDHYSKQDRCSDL

SMILES	IC50 [1] [nM]	IC50 [2] [nM]	inhibition [3]	inhibition [4]	inhibition [5]	inhibition [6]
COc1ccc2[nH]c(CCNC(=O)CCCn3cc(CCCCN4CCc5cc(OC)c(OC)cc5C4CCCN4C(=O)c5ccccc5C4=O)nn3)cc2c1 (stereo unspecified)	159000	4600	–	–	–	–
COc1ccc2c3c1O[C@H]1C[C@@H](O)C=C[C@@]31CCN(CCCCc1cn(CCCCC(=O)NCCc3c[nH]c4ccccc34)nn1)C2	31	1290	–	–	–	–
COc1ccc2c3c1O[C@H]1C[C@@H](O)C=C[C@@]31CCN(CCCCc1cn(CC(=O)NCCc3c[nH]c4ccccc34)nn1)C2	138	907	–	–	–	–
COc1ccc2[nH]cc(CCNC(=O)Cn3cc(CN4CC[C@@]56C=C[C@H](O)C[C@@H]5Oc5c(OC)ccc(c56)C4)nn3)c2c1	5410	8840	–	–	–	–
COc1ccc2[nH]c(CCNC(=O)Cn3cc(CCCCN4CCc5cc(OC)c(OC)cc5C4CCCN4C(=O)c5ccccc5C4=O)nn3)cc2c1 (stereo unspecified)	174000	57200	–	–	–	–
COc1ccc2[nH]cc(CCNC(=O)Cn3cc(CCCCN4CC[C@@]56C=C[C@H](O)C[C@@H]5Oc5c(OC)ccc(c56)C4)nn3)c2c1	23	554	–	–	–	–
COc1ccc2[nH]cc(CCNC(=O)Cn3cc(CN4CCc5cc(OC)c(OC)cc5C4CCCN4C(=O)c5ccccc5C4=O)nn3)c2c1 (stereo unspecified)	39900	26200	–	–	–	–
COc1ccc2[nH]cc(CCNC(=O)CCCCn3cc(CN4CC[C@@]56C=C[C@H](O)C[C@@H]5Oc5c(OC)ccc(c56)C4)nn3)c2c1	1000	2020	–	–	–	–
COc1ccc2[nH]cc(CCNC(=O)CCCCn3cc(CCCCN4CC[C@@]56C=C[C@H](O)C[C@@H]5Oc5c(OC)ccc(c56)C4)nn3)c2c1	18	963	–	–	–	–
COc1ccc2[nH]cc(CCNC(=O)Cn3cc(CCCCN(C)CCCC4c5cc(OC)c(OC)cc5CCN4C)nn3)c2c1 (stereo unspecified)	2200	1600	–	–	–	–
COc1ccc2c3c1O[C@H]1C[C@@H](O)C=C[C@@]31CCN(CCCCc1cn(CCCC(=O)NCCc3c[nH]c4ccccc34)nn1)C2	120	209	Active	Active	Active	Active

Source: ChEMBL document CHEMBL4837234, “"Clicking" fragment leads to novel dual-binding cholinesterase inhibitors” (Bioorg Med Chem, 2021)
